Experimental data taken from ChEMBL document CHEMBL4699498 (J Med Chem, 2020).
The source made the active and inactive calls. The calls are words filed in the database; no cut-off is given here.

What was measured:
SW-620 [1] = assay: Antiproliferation activity against human SW620 assessed as cell growth inhibition incubated for 7 days by CCK-8 assay; type: functional, cell-based; conditions: time 7.0 day
In short: (§1)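 Cells were sub-cultured at least twice and seeded for 24 h before dosing. Compounds came from 10 mM DMSO stocks, given as 10 points of 3-fold serial dilution starting at 10-20 μM. Incubation was about 7 days (Capan-1 13 days) at 37 °C, 5% CO2. Read-out was CCK-8 absorbance at 450 nm, as % growth versus DMSO wells (duplicate wells). IC50 was fitted by nonlinear regression; three independent experiments.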

MDA-MB-468 = assay: Antiproliferation activity against human MDA-MB-468 assessed as cell growth inhibition incubated for 7 days by CCK-8 assay; type: functional, cell-based; conditions: time 7.0 day; in short: as §1
LNCaP = assay: Antiproliferation activity against human LNCAP assessed as cell growth inhibition incubated for 7 days by CCK-8 assay; type: functional, cell-based; conditions: time 7.0 day; in short: as §1
CAPAN-1 [2] = assay: Induction of DNA damage in human Capan1 cells assessed as increase in gammaH2AX foci formation incubated for 24 hrs by Western blot analysis; type: functional, cell-based; conditions: dose microM 0.1-10, time 24.0 hrs
In short: (§2)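 MDA-MB-436 (BRCA1-/-) or Capan-1 (BRCA2-/-) cells were treated 24 h at the indicated concentrations. Lysis was in RIPA buffer with protease inhibitors, and 20-30 μg protein was run on SDS-PAGE. Blots were probed for γH2AX, with β-tubulin as the loading control, and detected by ECL.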

MDA-MB-436 [3] = assay: Induction of DNA damage in human MDA-MB-436 cells assessed as increase in gammaH2AX foci formation incubated for 24 hrs by Western blot analysis; type: functional, cell-based; conditions: dose microM 0.1-10, time 24.0 hrs; in short: as §2
PC-3 = assay: Antiproliferation activity against human PC-3 assessed as cell growth inhibition incubated for 7 days by CCK-8 assay; type: functional, cell-based; conditions: time 7.0 day; in short: as §1
CAPAN-1 [4] = assay: Antiproliferative activity against human CAPAN-1 cells assessed as cell growth inhibition incubated for 13 days by CCK-8 assay; type: functional, cell-based; conditions: CAPAN-1, 312 h; in short: as §1
HCC1937 = assay: Antiproliferation activity against human HCC1937 assessed as cell growth inhibition incubated for 7 days by CCK-8 assay; type: functional, cell-based; conditions: time 7.0 day; in short: as §1
CAPAN-1 [5] = assay: Antitumor activity against CAPAN-1 cells xenografted in Balb/c mouse assessed as tumor growth inhibition at 100 mg/kg, po qd administered for 21 days; type: functional, organism-based; conditions: time 21.0 day
In short: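 Male BALB/c nude mice (5-6 weeks old) carried subcutaneous Capan-1 xenografts (5×10^6 cells, right armpit). At ~150 mm³ they were randomized (6 per group). Dosing was 100 mg/kg by oral gavage daily for 21 days, or 25 mg/kg intraperitoneally 5 times a week for 3 weeks. Vehicle was 5% DMSO/20% PEG400/10% Cremophor EL/65% saline. Tumor volume was (length/2)×width², measured 2-3 times weekly.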

MDA-MB-436 [6] = assay: Antiproliferative activity against human MDA-MB-436 cells assessed as cell growth inhibition incubated for 7 days by CCK-8 assay; type: functional, cell-based; conditions: MDA-MB-436, 168 h; in short: as §1
[7] = Acute toxicity in Balb/c mouse xenografted with Capan1 cells assessed as lethality at 100 mg/kg, po qd administered for 5 days in presence of cisplatin; type: organism-based; conditions: in vivo, 120 h, time 5 day
In short: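 Male BALB/c nude mice (5–6 weeks) carried s.c. Capan-1 xenografts (5×10^6 cells, right armpit) and were randomised at about 150 mm³, 6 per group. The agent was given once daily on days 0–4, by oral gavage or i.p., in DMSO/PEG400/Cremophor EL/saline vehicle. Cisplatin 6 mg/kg in saline was given i.p. on day 2, 45 min after the agent. Body weight was recorded 2–3 times weekly.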

[8] = Acute toxicity in Balb/c mouse xenografted with SW-620 cells assessed as lethality at 10 mg/kg, po qd administered for 5 days in presence of TMZ; type: organism-based; conditions: in vivo, 120 h, time 5 day
In short: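 In male BALB/c nude mice (5–6 weeks), s.c. SW620 xenografts (6×10^6 cells, right armpit) were grown to about 150 mm³, then randomised, 6 per group. The agent was given once daily for 5 days, orally or i.p., in 5% DMSO/20% PEG400/10% Cremophor EL/65% saline. TMZ 50 mg/kg was given orally once daily for 5 days from day 0, 45 min after the agent. Body weight was measured 2–3 times weekly.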

[9] = Acute toxicity in Balb/c mouse xenografted with SW-620 cells assessed as mean weight loss at 10 mg/kg, po qd administered for 5 days in presence of TMZ measured on day 9 relative to control; type: organism-based; conditions: in vivo, 216 h
In short: (§3)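 Male BALB/c nude mice carried SW620 xenografts (6×10^6 cells s.c.), randomized at ~150 mm³ (6 per group). TMZ 50 mg/kg was given orally once daily on days 0-4, 45 min after the partner drug. Partners were 5 or 10 mg/kg intraperitoneally or 10 mg/kg by oral gavage, daily for 5 days. Vehicle was 5% DMSO/20% PEG400/10% Cremophor EL/65% saline. Tumor volume and body weight were recorded 2-3 times weekly.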

MDA-MB-231 = assay: Antiproliferation activity against human MDA-MB-231 assessed as cell growth inhibition incubated for 7 days by CCK-8 assay; type: functional, cell-based; conditions: time 7.0 day; in short: as §1
CWR22R = assay: Antiproliferation activity against human 22Rv1 assessed as cell growth inhibition incubated for 7 days by CCK-8 assay; type: functional, cell-based; conditions: time 7.0 day; in short: as §1
SW-620 [10] = assay: Potentiation of TMZ induced antitumor activity against SW-620 cells xenografted in Balb/c mouse assessed as tumor growth suppression at 10 mg/kg, po qd administered for 5 days; type: functional, organism-based; conditions: time 5.0 day; in short: as §3

For `O=C(c1cc(Cc2n[nH]c(=O)c3ccccc23)ccc1F)N1CCN(C(=O)C2CC2)CC1` [OLAPARIB], the Activity (SW-620 [1]) was “Active”, the Activity (MDA-MB-468) was “Active” and the Activity (LNCaP) was “Active”. The Activity (CAPAN-1 [2]) was “Active”, the Activity (MDA-MB-436 [3]) was “Active” and the Activity (PC-3) was “Active”. For the same compound, the IC50 (CAPAN-1 [4]) was 27 nM, the Activity (HCC1937) was “Active” and the Activity (CAPAN-1 [5]) was “Active”. For the same compound, the IC50 (MDA-MB-436 [6]) was 18 nM, the Activity [7] was “Non-Toxic” and the Activity [8] was “Non-Toxic”. The Activity [9] was 15%, the Activity (MDA-MB-231) was “Active” and the Activity (CWR22R) was “Active”. The Activity (SW-620 [10]) was “Active”.
